Measurements from ChEMBL document CHEMBL3102732, “Potential antiviral lignans from the roots of Saururus chinensis with activity against Epstein-Barr virus lytic replication” (J Nat Prod, 2014).

Columns and labels:
[1] = Selectivity index, ratio of CC50 for human P3HR1 cells to EC50 for EBV infected in human P3HR1 cells; set-up: species or system P3HR-1
Outline: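 CC50: P3HR-1 cells treated or untreated with compounds, viability counted by Trypan blue exclusion under light microscope 2 days post-treatment, relative to nondrug-treated controls, CC50 from dose-response curves. EC50: TPA (20 ng/mL)/sodium butyrate (0.3 mM)-induced P3HR-1 cells, compounds added 3 h later, EBV EBNA1 DNA quantified by real-time PCR at 48 h. Ratio CC50/EC50.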

[2] = Cytotoxicity against human P3HR1 cells assessed as cell viability after 2 days by trypan blue staining-based light microscopy; set-up: species or system P3HR-1
Human gammaherpesvirus 4 = experiment: Antiviral activity against EBV infected in human P3HR1 cells assessed as inhibition of lytic viral DNA replication after 48 hrs by RT-PCR analysis; type: functional, organism-based; settings: human gammaherpesvirus 4, P3HR-1, 48 h
Outline: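 P3HR-1 Burkitt lymphoma cells latently carrying EBV, grown in RPMI 1640 with 10% FBS, induced to lytic replication with TPA 20 ng/mL plus sodium butyrate 0.3 mM. Compounds added 3 h later across a concentration range. At 48 h post-induction, total cellular DNA purified, EBV genome copies quantified by SYBR green real-time PCR for EBNA1. Noninduced background subtracted, normalised to untreated induced cells, EC50 from dose-response curve.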

| SMILES | Ratio CC50/EC50 [1] | CC50 at 48 h [2] | EC50 (Human gammaherpesvirus 4) |
| --- | --- | --- | --- |
| COc1cc([C@@H](O)[C@@H](C)Oc2ccc([C@H]3O[C@H](c4ccc(O[C@H](C)[C@H](O)c5ccc6c(c5)OCO6)c(OC)c4)[C@H](C)[C@H]3C)cc2OC)ccc1O [4-O-DEMETHYLMANASSANTIN B] | 20.2 | 70.8 µM | 3.52 µM |
| COc1cc([C@@H](OC(C)=O)[C@@H](C)Oc2c(OC)cc(/C=C/CO)cc2OC)cc(OC)c1OC | >4.2 | > 200 µM | 44.3 µM |
| C=CCc1cc(OC)c(O[C@H](C)C(=O)c2cc(OC)c(OC)c(OC)c2)c(OC)c1 | >9.1 | > 200 µM | 21.9 µM |
| COc1cc([C@@H](O)[C@@H](C)Oc2ccc([C@H]3O[C@H](c4ccc(O[C@H](C)[C@H](O)c5ccc(OC)c(OC)c5)c(OC)c4)[C@H](C)[C@H]3C)cc2OC)ccc1O | 9.2 | 69.5 µM | 7.55 µM |
| COc1cc([C@H]2O[C@@H](c3ccc(OC)c(OC)c3)[C@@H](C)[C@H]2C)ccc1O | 2.3 | 62.3 µM | 26.9 µM |
| C/C=C/c1cc(OC)c(O[C@H](C)[C@H](OC(C)=O)c2cc(OC)c(OC)c(OC)c2)c(OC)c1 | 3 | 76.8 µM | 25.4 µM |
| COc1cc([C@H]2O[C@@H](c3cc(OC)c(OC)c(OC)c3)[C@H](C)[C@H]2C)cc(OC)c1OC [EPIGRANDISIN] | >8 | > 200 µM | 25 µM |
| C=CCc1cc(OC)c(O[C@H](COC(C)=O)[C@H](O)c2cc(OC)c(OC)c(OC)c2)c(OC)c1 | 3.7 | 194 µM | 53.3 µM |
| COc1cc([C@H]2O[C@@H](c3cc(OC)c(OC)c(OC)c3)[C@H](C)[C@@H]2C)cc(OC)c1O | 2.2 | 65.8 µM | 29.5 µM |
| COc1ccc([C@@H](O)[C@@H](C)Oc2ccc([C@H]3O[C@H](c4ccc(O[C@H](C)[C@H](O)c5ccc6c(c5)OCO6)c(OC)c4)[C@H](C)[C@H]3C)cc2OC)cc1O |  | 26.5 µM | 2.69 µM |
| COc1cc([C@@H](O)[C@@H](C)Oc2ccc([C@@H]3O[C@H](c4ccc(O)c(OC)c4)[C@H](C)[C@H]3C)cc2OC)ccc1O | 3.3 | 23.2 µM | 6.95 µM |
| COc1ccc([C@H]2O[C@@H](c3cc(OC)c(OC)c(OC)c3)[C@H](C)[C@@H]2C)cc1OC | 2.5 | 172 µM | 67.9 µM |
| COc1cc([C@H]2O[C@@H](c3cc(OC)c(OC)c(OC)c3)[C@H](C)[C@@H]2C)cc(O)c1OC | 1.9 | 32 µM | 16.7 µM |
| COc1ccc([C@@H](O)[C@@H](C)Oc2ccc(C(=O)[C@H](C)[C@H](C)C(=O)c3ccc(O[C@H](C)[C@H](O)c4ccc5c(c4)OCO5)c(OC)c3)cc2OC)cc1OC | >12.4 | > 200 µM | 16.2 µM |
| COc1ccc([C@H](O)[C@@H](C)Oc2ccc([C@H]3O[C@H](c4ccc5c(c4)OCO5)[C@H](C)[C@H]3C)cc2OC)cc1OC [SAUCERNEOL D] | 41.1 | 45 µM | 1.09 µM |
| COc1ccc([C@@H](O)[C@@H](C)Oc2ccc([C@H]3O[C@H](c4ccc(OC)c(OC)c4)[C@H](C)[C@H]3C)cc2OC)cc1OC | 65 | 110 µM | 1.7 µM |
| COc1cc(C(=O)[C@@H](C)Oc2c(OC)cc(/C=C/CO)cc2OC)cc(OC)c1OC | >2.5 | > 200 µM | 80.1 µM |
| C/C=C/c1ccc(O[C@H](C)[C@H](O)c2ccc(O)c(OC)c2)c(OC)c1 | 2.6 | 61.3 µM | 23.8 µM |
| C=CCc1cc(OC)c(O[C@H](C)[C@H](O)c2cc(OC)c3c(c2)OCO3)c(OC)c1 | 4 | 50.6 µM | 12.8 µM |
| COc1ccc([C@H]2O[C@@H](c3ccc(OC)c(OC)c3)[C@@H](C)[C@H]2C)cc1OC | 1.2 | 59.8 µM | 49.9 µM |
| COc1ccc([C@H]2O[C@@H](c3cc(OC)c(O)c(OC)c3)[C@H](C)[C@@H]2C)cc1OC | 8.6 | 100 µM | 11.6 µM |
| C/C=C/c1cc(OC)c(O[C@H](C)[C@H](O)c2cc(OC)c3c(c2)OCO3)c(OC)c1 | 4.2 | 90.3 µM | 21.7 µM |
| COc1cc([C@H]2O[C@@H](c3cc(OC)c4c(c3)OCO4)[C@H](C)[C@@H]2C)cc(OC)c1OC | 2 | 55 µM | 27.3 µM |
| C=CCc1cc(OC)c(O[C@H](C)[C@H](OC(C)=O)c2cc(OC)c(OC)c(OC)c2)c(OC)c1 | 4 | 85 µM | 21.5 µM |
| C/C=C/c1cc(OC)c(O[C@@H](C)[C@@H](O)c2cc(OC)c(OC)c(OC)c2)c(OC)c1 | 3.2 | 77.3 µM | 24 µM |
| COc1ccc([C@@H](O)[C@@H](C)Oc2ccc([C@H]3O[C@H](c4ccc(O[C@H](C)[C@H](O)c5ccc6c(c5)OCO6)c(OC)c4)[C@H](C)[C@H]3C)cc2OC)cc1OC [MANASSANTIN B] | >116.4 | > 200 µM | 1.72 µM |
| COc1ccc([C@@H](O)[C@@H](C)Oc2ccc([C@H]3O[C@@]4(c5ccc(O[C@H](C)[C@H](O)c6ccc(OC)c(OC)c6)c(OC)c5)O[C@@]4(C)[C@H]3C)cc2OC)cc1OC (relative stereo) | 4.4 | 64.8 µM | 14.5 µM |
